Source: PubChem BioAssay (several laboratories)
Only some compounds are listed: those with a hit (about 2% of all), similar ones and a draw of the others.
ABCB6 inh MLPCN: ABCB6 transporter inhibitors, primary screen, K562-ABCB6 cells, flow cytometry, MLPCN library; 0.19% of 360,000 active; K562-ABCB6 porphyrin accumulation, 1 h; hits give low values; fluorescence ratio to DMSO, % at 10 µM;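 active = fluorescence ratio to DMSO below 75%, the collection mean minus 3 SD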;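 also: signal is porphyrin accumulated inside mitochondria; 100% equals median channel fluorescence of DMSO control wells; lower ratio means ABCB6 inhibition with less porphyrin fluorescence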
FGF22 binding: binders of human FGF22 protein, primary screen, FGF22 synaptogenesis inhibitor project, biophysical, thermal shift, single point. recombinant FGF22 thermal shift, SYPRO orange fluorescence; percent of sucrose octasulfate shift, DMSO zero. activity (Tm shift, normalised), % at 9.99 µM. 1.5% of 340,000 active;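 active = mean Tm shift, scaled 0 neutral to 100 positive control, at about 1.3% or above, every replicate too, limit read from the data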
Target sequence (Q9HCT0 whole entry, looked up): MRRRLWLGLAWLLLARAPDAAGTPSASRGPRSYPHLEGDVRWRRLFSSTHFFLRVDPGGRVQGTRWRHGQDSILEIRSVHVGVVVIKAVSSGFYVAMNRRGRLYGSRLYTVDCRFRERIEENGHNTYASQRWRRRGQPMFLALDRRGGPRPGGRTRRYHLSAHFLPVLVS
VLA-4 inh: inhibition in human VLA-4 binding assay, primary screen, VLA-4 allosteric modulator project, MLPCN library, flow cytometry, VLA-4 expressing cells | ligand binding flow cytometry | inhibition, % (about 7 µM as worked out from the volumes in the protocol) | 0.2% of 330,000 active | AID 2557, 2010; in the data active = inhibition above about 50%
Granule exo inh: LAMP-1 surface exposure blockers, TALL-104 cells – cell-based, flow cytometry, MLPCN library, primary screen; TALL-104 LAMP-1 surface exposure; cells stimulated with thapsigargin and PMA; inhibition, % at 10 µM; 0.66% of 360,000 active; AID 651702, 2012;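 active = inhibition above about 55%, limit read from the data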
DAGLB inh: DAGLB lipase inhibitors, primary screen, biochemical, fluorescence, HTS; inhibition, % at 5.17 µM; Diacylglycerol lipase-beta (Homo sapiens), Q8NCG7; AID 504411, 2011; HEK293T DAGLB membrane lysate, EnzChek fluorogenic substrate; 0.059% of 340,000 active; in the data active = inhibition above about 34%;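 also: 0% = enzyme with vehicle and 100% = wells lacking enzyme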
MT1-MMP act inh: blockers of MT1-MMP proenzyme processing, primary screen, HT1080 RFP-PRO-GFP cells, GFP/RFP fluorescence | Matrix metalloproteinase-14 (Homo sapiens), P50281 | 0.061% of 360,000 active | GFP/RFP ratio fluorescence, overnight; percent of plate control window, DMSO zero | GFP/RFP ratio change, % at 20 µM;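 active = GFP/RFP ratio change of at least 30% with cell ATP level not reduced by more than half and red fluorescence within 50% of control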
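Compound: 20 µM single dose, 1% DMSO / System: HT1080 RFP-PRO-GFP cells / Controls: DMSO and RFP-L50D-GFP cell wells / Read-out basis: GFP/RFP fluorescence ratio / Schedule: overnight compound exposure at 37 °C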
The depositor's hits bear a star; i = inactive; · = no result given.

SMILES	ABCB6 inh MLPCN	FGF22 binding	VLA-4 inh	Granule exo inh	DAGLB inh	MT1-MMP act inh
CO[C@@H]1CN(C)C(=O)c2cc(NC(=O)C3CC3)ccc2OC[C@H](C)N(Cc2cccc(F)c2)C[C@@H]1C	·	0	·	·	·	·
CC(C)(C)OC(=O)N1CCc2onc(-c3ccc(Cl)cc3)c2C1=O	100	0	·	0	-14	7
O=C(O)c1cccc(NC(=S)NC(NC(=O)c2cccc([N+](=O)[O-])c2)C(Cl)(Cl)Cl)c1 (centres undefined)	100	2.8*	0	-3	4	-4
O=C(C[C@@H]1C[C@H]2c3cc(NC(=O)C4CCC4)ccc3O[C@H]2[C@H](CO)O1)NCc1ccccn1	·	0	·	·	·	·
COc1ccccc1C(=O)Nc1c2c(nn1-c1ccc(Cl)cc1)CS(=O)(=O)C2	100	0	-26	2	0	1
O=[N+]([O-])c1cccc(-c2nnc(CNC3CC3)o2)c1	96	1	8	-1	0	-2
CN(/N=C/c1cc([N+](=O)[O-])ccc1O)c1ccccc1	92	0	9	-3	-2	0
Cn1c2ccc(F)cc2c2ncn(Cc3ccco3)c(=O)c21	106	·	·	1	-2	-1
C[C@@H]1CN([C@@H](C)CO)C(=O)c2cc(NC(=O)CCCN(C)C)ccc2O[C@H]1CN(C)S(=O)(=O)c1ccccc1	·	0	·	·	·	·
CCCC(=O)Nc1ccc2c(c1)OC[C@@H](C)N(C(=O)Cc1cccnc1)C[C@@H](C)[C@H](OC)CN(C)C2=O	·	0	·	·	·	·
O=C(CSc1nc2ccccc2o1)Nc1nccs1	99	2.3*	3	3	0	-1
CCC(=O)OCCNc1cc(Sc2nc3ccccc3s2)c2nonc2c1[N+](=O)[O-]	98	·	17	103*	-3	·
CC1=CC(=O)C=CC1=Nc1ccc(N(C)C)cc1	97	-1	·	84*	·	11
COc1ccc(COCC(O)CN2CCCCC2)cc1OC (centres undefined)	95	0	5	1	0	-3
CCOC(=O)C1(Cc2cccc(OC)c2)CCN(CCO)CC1	97	44*	20	-3	-1	0
O=C(Cc1ccccc1[N+](=O)[O-])NCc1ccco1	99	44*	13	0	0	1
COc1ccc(C(=O)O)cc1S(=O)(=O)Nc1cccc(C(F)(F)F)c1	106	·	26	1	-3	0
CC(OC(=O)C1CC1)C(=O)Nc1cc(C(F)(F)F)ccc1Cl (centres undefined)	101	44*	-8	12	-3	-3
CC(C)Cn1c(N)cc(=O)n(C)c1=O	104	0	61*	2	-1	0
O=C(N[C@@H]1CC[C@@H](CCNS(=O)(=O)c2ccc(Cl)cc2)O[C@@H]1CO)c1ccccn1	·	0	·	·	·	·
CCN1Cc2c(/C=C/c3ccccc3)nc3ccc(OC)cc3c2N(c2cccc(Cl)c2)C1	151	0	-64	65*	-6	-33
O=C(OCC(=O)N1CCCC1)c1ccc(OC(F)(F)F)cc1	86	0	-3	-3	0	-2
C[C@H](CO)N1C[C@H](C)[C@H](CN(C)C(=O)Nc2ccccc2)OCCCC[C@H](C)Oc2ccc(NS(=O)(=O)c3ccc(F)cc3)cc2C1=O	·	0	·	·	·	·
COc1ccccc1-c1cnc2c(c1)C(=O)N([C@H](C)CO)C[C@@H](C)[C@@H](CN(C)CC1CCOCC1)O2	·	0	·	·	·	·
O=C(Nc1ccc(F)cc1)C1CC(=O)n2ncnc2N1 (centres undefined)	103	43*	-5	-2	-3	3
SMILES	ABCB6 inh MLPCN	FGF22 binding	VLA-4 inh	Granule exo inh	DAGLB inh	MT1-MMP act inh
CCC(=O)N[C@@H]1CC[C@@H](CC(=O)OC)O[C@@H]1CO	·	0	·	·	·	·
CC1=C(C(=O)OCc2ccccc2)C(c2ccc([N+](=O)[O-])cc2)NC(=O)N1CCCCCC(=O)O (centres undefined)	100	-1	5	4	7	0
COCC(=O)Nc1ccc2c(c1)C(=O)N(C)C[C@H](OC)[C@@H](C)CN(Cc1cncnc1)[C@H](C)CO2	·	0	·	·	·	·
COc1ccccc1N1CCN(C(=O)CCC(=O)O)CC1	105	43*	22	7	2	0
CCOc1ccc(C2C([N+](=O)[O-])=C(C)N(C)C(=O)N2C)cc1OC (centres undefined)	91	43*	21	0	3	1
Cn1nc(SCc2ccccc2)c(=O)[nH]c1=O	101	43*	·	-1	-7	0
O=C1C2C3C=CC(C3)C2C(=O)N1CC1CCCO1 (centres undefined)	102	·	30	0	0	-3
c1ccc(-c2noc(CC3CCCCC3)n2)cc1	101	43*	10	-2	0	5
COc1ccccc1NC(=O)C(=O)N/N=C/c1ccc([N+](=O)[O-])s1	111	44*	·	0	-1	1
CS(=O)(=O)N1N=C(c2ccco2)CC1c1ccc(Br)cc1 (centres undefined)	99	44*	-5	-2	1	-1
Cc1ccc(S(=O)(=O)NCCSc2nnnn2-c2cc(C)ccc2C)cc1	96	·	-9	3	-4	-10
CN(C)S(=O)(=O)c1ccc(N=Cc2c(C(F)(F)F)[nH]n(C)c2=O)cc1	318	44*	9	20	-1	2
O=C(Nc1cccc(F)c1)Nc1cccc(Cl)c1	100	0	15	1	-1	3
CC1CCN(C(=O)COC(=O)CCC(=O)c2ccc(F)cc2)CC1	93	43*	-6	4	·	-4
O=C(CCc1n[nH]c(=O)[nH]c1=O)Nc1cccc([N+](=O)[O-])c1	97	44*	13	0	-1	7
NS(=O)(=O)c1ccc(CCNC(=O)c2ccc(Br)s2)cc1	97	43*	3	0	-1	1
CCOC(=O)c1cc(-c2cccnc2)nn1-c1ccccc1C	103	44*	2	2	1	-2
